Measurements as given in publication PMC6089219 (ACS chemical biology, 2018).

T1: human ALDH1A2 (Homo sapiens, UniProt O94788)
T1 sequence (O94788 27-518): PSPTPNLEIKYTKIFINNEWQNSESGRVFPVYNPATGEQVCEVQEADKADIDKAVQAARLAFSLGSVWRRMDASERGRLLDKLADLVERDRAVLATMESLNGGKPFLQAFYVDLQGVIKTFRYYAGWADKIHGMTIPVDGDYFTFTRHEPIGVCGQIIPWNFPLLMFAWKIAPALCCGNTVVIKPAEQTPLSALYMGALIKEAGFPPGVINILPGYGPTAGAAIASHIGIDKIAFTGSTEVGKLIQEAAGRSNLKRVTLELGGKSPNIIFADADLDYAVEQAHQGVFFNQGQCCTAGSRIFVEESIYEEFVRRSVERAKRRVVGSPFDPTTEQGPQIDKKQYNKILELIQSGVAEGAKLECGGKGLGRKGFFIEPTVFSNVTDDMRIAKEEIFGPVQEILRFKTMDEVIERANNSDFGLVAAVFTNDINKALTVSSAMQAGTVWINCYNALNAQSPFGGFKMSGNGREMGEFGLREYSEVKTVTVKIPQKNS


Key:
[1] = biological target: T1, human ALDH1A2; assay: Differential scanning fluorimetry; assay type: binding; conditions: for DSF ΔTm (°C); (−) NAD: 200 μM compound, 4 μM ALDH1A2, absence of NAD, single experiment in quadruplicate
In short: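 Truncated human ALDH1A2 (residues 27–518) expressed in E. coli BL21Star (DE3), His-tag removed by PreScission protease, purified as a tetramer. Fluorescence read at 620 nm (ROX channel) during thermal melt, in quadruplicate. ΔTm taken against unliganded enzyme with 2% DMSO.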

[2] = biological target: the molecule itself; assay: crystal structure

Row | Molecule | DSF ΔTm (°C); (−) NAD [1] [°C] | further results
1 | CS(=O)(=O)c1ccc(-c2nn(-c3ccc(C#N)cc3)cc2C(=O)Nc2cccc(F)c2)cc1 [CM121] | 5.4 ± 0.15 | –
2 | NC(=O)c1ccc[n+]([C@@H]2O[C@H](COP(=O)([O-])OP(=O)(O)OC[C@H]3O[C@@H](n4cnc5c(N)ncnc54)[C@H](O)[C@@H]3O)[C@@H](O)[C@H]2O)c1 [NAD] | – | DSF ΔTm (°C); (+) NAD ([1]; 1 mM NAD+ alone, no inhibitor): 2.6 ± 0.04 °C
3 | O=C(NCCCCCCCCNC(=O)C(Cl)Cl)C(Cl)Cl [WIN18,446, reference compound] | 7.6 ± 0.17 | –
4 | human ALDH1A2 (residues 27-518) (enzyme, UniProt O94788 27-518, looked up) PSPTPNLEIKYTKIFINNEWQNSESGRVFPVYNPATGEQVCEVQEADKADIDKAVQAARLAFSLGSVWRRMDASERGRLLDKLADLVERDRAVLATMESLNGGKPFLQAFYVDLQGVIKTFRYYAGWADKIHGMTIPVDGDYFTFTRHEPIGVCGQIIPWNFPLLMFAWKIAPALCCGNTVVIKPAEQTPLSALYMGALIKEAGFPPGVINILPGYGPTAGAAIASHIGIDKIAFTGSTEVGKLIQEAAGRSNLKRVTLELGGKSPNIIFADADLDYAVEQAHQGVFFNQGQCCTAGSRIFVEESIYEEFVRRSVERAKRRVVGSPFDPTTEQGPQIDKKQYNKILELIQSGVAEGAKLECGGKGLGRKGFFIEPTVFSNVTDDMRIAKEEIFGPVQEILRFKTMDEVIERANNSDFGLVAAVFTNDINKALTVSSAMQAGTVWINCYNALNAQSPFGGFKMSGNGREMGEFGLREYSEVKTVTVKIPQKNS | – | stoichiometry N [2]: 4
